Test results as given in ChEMBL document CHEMBL1127365, “Self-immolative prodrugs: candidates for antibody-directed enzyme prodrug therapy in conjunction with a nitroreductase enzyme” (J Med Chem, 1994).

Columns and labels:
V79 [1] = experiment: (§1) Tested for the effect of enzyme activation on the cytotoxicity at 10 uM when incubated with chinese hamster V79 cells; format: functional, Cricetulus griseus
V79 [2] = experiment: (§2) Tested for the effect of enzyme activation on the cytotoxicity at 10 uM when incubated with chinese hamster V79 cells in presence of NADH; format: functional, Cricetulus griseus
Method in brief: (§3)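 Chinese hamster V79 cells (2 × 10^5/mL) in PBS were exposed to the test agent plus NADH (500 μM), without enzyme, for 2 h at 37 °C. Cells were then harvested and assayed for colony-forming ability, reported as % survival. The supernatant was assayed by HPLC for remaining prodrug.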

V79 [3] = experiment: (§4) Tested for the effect of enzyme activation on the cytotoxicity at 10 uM when incubated with chinese hamster V79 cells in presence of NADH and nitroreductase enzyme.; format: functional, Cricetulus griseus
Method in brief: as §3, with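 “with” for “plus”, “μM) and E. coli B nitroreductase (10 μg/mL)” for “μM), without enzyme,”, “prodrug, giving % prodrug reduction.” for “prodrug.”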

V79 [4] = experiment: as §4; format: functional; conditions: Cricetulus griseus, read-out: Survival
Method in brief: as §3, with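 “with” for “plus”, “μM) and E. coli B nitroreductase (10 μg/mL)” for “μM), without enzyme,”, “prodrug, giving % prodrug reduction.” for “prodrug.”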

V79 [5] = experiment: as §2; format: functional; conditions: Cricetulus griseus, read-out: Survival; method in brief: as §3
V79 [6] = experiment: as §1; format: functional; conditions: Cricetulus griseus, read-out: Survival
Method in brief: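 Chinese hamster V79 cells (2 × 10^5/mL) in PBS were exposed to the test agent alone, without NADH or NR, for 2 h at 37 °C. Cells were then harvested and assayed for colony-forming ability, reported as % survival. The supernatant was checked by HPLC for remaining prodrug.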

V79 [7] = experiment: (§5) Tested for the effect of enzyme activation on the cytotoxicity at 50 uM when incubated with chinese hamster V79 cells in presence of NADH and nitroreductase enzyme.; format: functional; conditions: Cricetulus griseus, read-out: Survival
Method in brief: as §3, with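 “with” for “plus”, “μM) and E. coli B nitroreductase (10 μg/mL)” for “μM), without enzyme,”, “prodrug, giving % prodrug reduction.” for “prodrug.”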

V79 [8] = experiment: (§6) Tested for the effect of enzyme activation on the cytotoxicity at 50 uM when incubated with chinese hamster V79 cells; format: functional, Cricetulus griseus
V79 [9] = experiment: (§7) Tested for the effect of enzyme activation on the cytotoxicity at 50 uM when incubated with chinese hamster V79 cells in presence of NADH; format: functional, Cricetulus griseus; method in brief: as §3
V79 [10] = experiment: as §5; format: functional, Cricetulus griseus
Method in brief: as §3, with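 “with” for “plus”, “μM) and E. coli B nitroreductase (10 μg/mL)” for “μM), without enzyme,”, “prodrug, giving % prodrug reduction.” for “prodrug.”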

V79 [11] = experiment: as §7; format: functional; conditions: Cricetulus griseus, read-out: Survival; method in brief: as §3
V79 [12] = experiment: as §6; format: functional; conditions: Cricetulus griseus, read-out: Survival
Mus musculus [13] = experiment: In vivo toxicity in mouse at dose 1 mg/kg when administered intraperitoneally on day 2; format: organism-based; design: dose 1 mg/kg, route intraperitoneal; conditions: ip
Method in brief: (§8)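 Balb C mice (20-25 g), groups of 3, single ip injection in arachis oil; doses 1, 5, 10 or 100 mg/kg. Untreated and arachis-oil-only groups served as controls. Mice were fed rodent diet and water ad libitum. Body weight was recorded as % of day 0 on days 2, 3, 7 and 9, and deaths were noted.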

Mus musculus [14] = experiment: In vivo toxicity in mouse at dose 100 mg/kg when administered intraperitoneally on day 3; format: organism-based; design: dose 100 mg/kg, route intraperitoneal; conditions: ip; method in brief: as §8
Mus musculus [15] = experiment: In vivo toxicity in mouse at dose 100 mg/kg when administered intraperitoneally on day 7; format: organism-based; design: dose 100 mg/kg, route intraperitoneal; conditions: ip; method in brief: as §8
Mus musculus [16] = experiment: In vivo toxicity in mouse at dose 100 mg/kg when administered intraperitoneally on day 2; format: organism-based; design: dose 100 mg/kg, route intraperitoneal; conditions: ip; method in brief: as §8
Mus musculus [17] = experiment: In vivo toxicity in mouse at dose 10 mg/kg when administered intraperitoneally on day 3; format: organism-based; design: dose 10 mg/kg, route intraperitoneal; conditions: ip; method in brief: as §8
Mus musculus [18] = experiment: In vivo toxicity in mouse at dose 100 mg/kg when administered intraperitoneally on day 9; format: organism-based; design: dose 100 mg/kg, route intraperitoneal; conditions: ip; method in brief: as §8
Mus musculus [19] = experiment: In vivo toxicity in mouse at dose 1 mg/kg when administered intraperitoneally on day 3; format: organism-based; design: dose 1 mg/kg, route intraperitoneal; conditions: ip; method in brief: as §8
Mus musculus [20] = experiment: In vivo toxicity in mouse at dose 10 mg/kg when administered intraperitoneally on day 2; format: organism-based; design: dose 10 mg/kg, route intraperitoneal; conditions: ip; method in brief: as §8
Mus musculus [21] = experiment: In vivo toxicity in mouse at dose 1 mg/kg when administered intraperitoneally on day 9; format: organism-based; design: dose 1 mg/kg, route intraperitoneal; conditions: ip; method in brief: as §8
Mus musculus [22] = experiment: In vivo toxicity in mouse at dose 10 mg/kg when administered intraperitoneally on day 7; format: organism-based; design: dose 10 mg/kg, route intraperitoneal; conditions: ip; method in brief: as §8
Mus musculus [23] = experiment: In vivo toxicity in mouse at dose 1 mg/kg when administered intraperitoneally on day 7; format: organism-based; design: dose 1 mg/kg, route intraperitoneal; conditions: ip; method in brief: as §8
Mus musculus [24] = experiment: In vivo toxicity in mouse at dose 10 mg/kg when administered intraperitoneally on day 9; format: organism-based; design: dose 10 mg/kg, route intraperitoneal; conditions: ip; method in brief: as §8
V79 [25] = experiment: (§9) Tested for the effect of enzyme activation on the cytotoxicity at 1 uM when incubated with chinese hamster V79 cells in presence of NADH and nitroreductase enzyme.; format: functional, Cricetulus griseus
Method in brief: as §3, with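 “with” for “plus”, “μM) and E. coli B nitroreductase (10 μg/mL)” for “μM), without enzyme,”, “prodrug, giving % prodrug reduction.” for “prodrug.”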

V79 [26] = experiment: (§10) Tested for the effect of enzyme activation on the cytotoxicity at 1 uM when incubated with chinese hamster V79 cells in presence of NADH; format: functional, Cricetulus griseus; method in brief: as §3
V79 [27] = experiment: (§11) Tested for the effect of enzyme activation on the cytotoxicity at 1 uM when incubated with chinese hamster V79 cells; format: functional, Cricetulus griseus
V79 [28] = experiment: as §10; format: functional; conditions: Cricetulus griseus, read-out: Survival; method in brief: as §3
V79 [29] = experiment: as §9; format: functional; conditions: Cricetulus griseus, read-out: Survival
Method in brief: as §3, with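 “with” for “plus”, “μM) and E. coli B nitroreductase (10 μg/mL)” for “μM), without enzyme,”, “prodrug, giving % prodrug reduction.” for “prodrug.”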

V79 [30] = experiment: as §11; format: functional; conditions: Cricetulus griseus, read-out: Survival
V79 [31] = experiment: as §10; format: functional, Cricetulus griseus; remark: listed apart in the source
Mus musculus [32] = experiment: Tested in vivo toxicity in mouse at dose 1 mg/kg when administered intraperitoneally on day 9; format: organism-based; design: dose 1 mg/kg, route intraperitoneal; conditions: ip
Method in brief: (§12)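 Balb C mice (20-25 g), groups of 3, fed rodent diet and water ad libitum. Single ip injection in arachis oil at 1, 5, 10 or 100 mg/kg. Untreated and arachis-oil-only groups served as controls. Body weight recorded as % of day 0 on days 2, 3, 7 and 9.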

Mus musculus [33] = experiment: Tested in vivo toxicity in mouse at dose 1 mg/kg when administered intraperitoneally on day 3; format: organism-based; design: dose 1 mg/kg, route intraperitoneal; conditions: ip; method in brief: as §12
Mus musculus [34] = experiment: Tested in vivo toxicity in mouse at dose 1 mg/kg when administered intraperitoneally on day 2; format: organism-based; design: dose 1 mg/kg, route intraperitoneal; conditions: ip; method in brief: as §12
Mus musculus [35] = experiment: Tested in vivo toxicity in mouse at dose 1 mg/kg when administered intraperitoneally on day 7; format: organism-based; design: dose 1 mg/kg, route intraperitoneal; conditions: ip; method in brief: as §12

In the case of `O=C(OCc1ccc([N+](=O)[O-])cc1)Oc1ccc(N(CCCl)CCCl)cc1`, the Prodrug reduction (V79 [1]) is reported as 0%, the Prodrug reduction (V79 [2]) is reported as 0% and the Prodrug reduction (V79 [3]) is reported as 86%. The viability at 10 µM (V79 [4]) was 43.3%, the viability at 10 µM (V79 [5]) was 45.8% and the viability at 10 µM (V79 [6]) was 56.4%.
For `O=C(Nc1ccc(N(CCCl)CCCl)cc1)OCc1ccc([N+](=O)[O-])cc1`, the viability at 50 µM (V79 [7]) was < 0.001%, the Prodrug reduction (V79 [8]) was 0% and the Prodrug reduction (V79 [9]) was 0%. It also gave a Prodrug reduction (V79 [10]) of 30%, a viability at 50 µM (V79 [11]) of 34.1% and a viability at 50 µM (V79 [12]) of 27.1%.
For `Cc1c2oc3c(C)ccc(C(=O)N[C@@H]4C(=O)N[C@H](C(C)C)C(=O)N5CCC[C@H]5C(=O)N(C)CC(=O)N(C)[C@@H](C(C)C)C(=O)O[C@@H]4C)c3nc-2c(C(=O)N[C@@H]2C(=O)N[C@H](C(C)C)C(=O)N3CCC[C@H]3C(=O)N(C)CC(=O)N(C)[C@@H](C(C)C)C(=O)O[C@@H]2C)c(NC(=O)OCc2ccc([N+](=O)[O-])cc2)c1=O` [listing 1 of 2 here], the Weight (Mus musculus [13]) was 102%, the Weight (Mus musculus [14]) was 95.6% and the Weight (Mus musculus [15]) was 95%. For the same compound, the Weight (Mus musculus [16]) was 96.4%, the Weight (Mus musculus [17]) was 105% and the Weight (Mus musculus [18]) was 96%. For the same compound, the Weight (Mus musculus [19]) was 101%, the Weight (Mus musculus [20]) was 109% and the Weight (Mus musculus [21]) was 103%. For the same compound, the Weight (Mus musculus [22]) was 108%, the Weight (Mus musculus [23]) was 101% and the Weight (Mus musculus [24]) was 110%.
`Cc1c2oc3c(C)ccc(C(=O)N[C@@H]4C(=O)N[C@H](C(C)C)C(=O)N5CCC[C@H]5C(=O)N(C)CC(=O)N(C)[C@@H](C(C)C)C(=O)O[C@@H]4C)c3nc-2c(C(=O)N[C@@H]2C(=O)N[C@H](C(C)C)C(=O)N3CCC[C@H]3C(=O)N(C)CC(=O)N(C)[C@@H](C(C)C)C(=O)O[C@@H]2C)c(NC(=O)OCc2ccc([N+](=O)[O-])cc2)c1=O` [listing 2 of 2 here] was tested, and the Prodrug reduction (V79 [25]) was 90.5%, the Prodrug reduction (V79 [26]) was 0% and the Prodrug reduction (V79 [27]) was 0%. For the same compound, the viability at 1 µM (V79 [28]) was 102%, the Prodrug reduction (V79 [1]) was 0% and the viability at 1 µM (V79 [29]) was 27.4%. The viability at 1 µM (V79 [30]) was 98.3%, the Prodrug reduction (V79 [2]) was 0% and the Prodrug reduction (V79 [3]) was 93%. The viability at 10 µM (V79 [4]) was < 0.001%, the viability at 10 µM (V79 [5]) was 44.6% and the viability at 10 µM (V79 [6]) was 39.3%.
With `COC12C(COC(N)=O)C3=C(C(O)=C(C)C(=N)C3=O)N1CC1C2N1C(=O)OCc1ccc([N+](=O)[O-])cc1` (stereo unspecified) the Prodrug reduction (V79 [25]) was 91%, the Prodrug reduction (V79 [27]) was 0% and the viability at 1 µM (V79 [28]) was 70.8%. The Prodrug reduction (V79 [31]) was 0%, the viability at 1 µM (V79 [29]) was 25.4% and the viability at 1 µM (V79 [30]) was 76.7%.
Compound `Cc1c2oc3c(C)ccc(C(=O)N[C@@H]4C(=O)N[C@H](C(C)C)C(=O)N5CCC[C@H]5C(=O)N(C)CC(=O)N(C)[C@@H](C(C)C)C(=O)O[C@@H]4C)c3nc-2c(C(=O)N[C@@H]2C(=O)N[C@H](C(C)C)C(=O)N3CCC[C@H]3C(=O)N(C)CC(=O)N(C)[C@@H](C(C)C)C(=O)O[C@@H]2C)c(N)c1=O` (stereo in doubt) [DACTINOMYCIN] has a Weight (Mus musculus [32]) of 103%, a Weight (Mus musculus [33]) of 95% and a Weight (Mus musculus [34]) of 98.6%. For the same compound, the Weight (Mus musculus [35]) was 101.6%.
